Reference: ChEMBL document CHEMBL3286155, “Tricyclic pyrazoles. Part 6. Benzofuro[3,2-c]pyrazole: a versatile architecture for CB2 selective ligands” (Eur J Med Chem, 2014)
Calls of active or inactive are those of the source. The rule behind the calls is not given here.

Assays:
Mus musculus = organism: Mus musculus; assay: Selectivity ratio of Ki for CB1 receptor in CD1 mouse cerebellum-less brain homogenate to Ki for CB2 receptor in CD1 mouse spleen homogenate; format: tissue-based
Summary of the method: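 Ki measured in two assays. CB1 used male CD1 mouse brain (minus cerebellum) membranes and CB2 used spleen membranes, each with 0.5-1.0 nM [3H]-CP-55,940 for 1 h at 30 °C in TME buffer pH 7.4. IC50 converted by Cheng-Prusoff. Each Ki comes from five independent triplicate experiments, and the line is the ratio of the two Ki values.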

[1] = molecular target: Cannabinoid receptor 2 (Homo sapiens) (UniProt P34972); assay: Intrinsic activity at CB2 receptor in human HL60 cells assessed as upregulation of phosphorylated ERK1/2 expression at 75 nM after 15 mins by Western blotting analysis relative to control; format: cell-based; details: HL-60
Summary of the method: (§1)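 HL-60 human promyelocytic leukaemia cells were treated for 15 min with compounds in culture medium with 1% DMSO. Cells were pelleted, washed in PBS and lysed at 4 °C. Phospho-ERK1/2 in total extracts was detected by western blot with anti-phospho-ERK1/2 clone AW39R and chemiluminescence. Results expressed as mean percentage of vehicle (100%) ± SEM.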

[2] = molecular target: Cannabinoid receptor 2 (Homo sapiens) (UniProt P34972); assay: Intrinsic activity at CB2 receptor in human HL60 cells assessed as upregulation of phosphorylated ERK1/2 expression at 75 nM after 15 mins by Western blotting analysis in presence of CB2 receptor antagonist AM630; format: cell-based; details: HL-60
Summary of the method: (§2)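 HL-60 cells were pre-treated 5 min with CB2 antagonist AM630 (75 nM), then exposed 15 min to agonist in medium with 1% DMSO. Phospho-ERK1/2 in cell lysates was measured by western blot with anti-phospho-ERK1/2 clone AW39R. Controls were AM630 alone and agonist without pre-treatment. Results given as mean percentage of vehicle (100%) ± SEM.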

[3] = molecular target: Cannabinoid receptor 2 (Homo sapiens) (UniProt P34972); assay: Intrinsic activity at CB2 receptor in human HL60 cells assessed as upregulation of phosphorylated ERK1/2 expression at 50 nM after 15 mins by Western blotting analysis relative to control; format: cell-based; details: HL-60; summary of the method: as §1
[4] = molecular target: Cannabinoid receptor 2 (Homo sapiens) (UniProt P34972); assay: Intrinsic activity at CB2 receptor in human HL60 cells assessed as upregulation of phosphorylated ERK1/2 expression at 50 nM after 15 mins by Western blotting analysis in presence of CB2 receptor antagonist AM630; format: cell-based; details: HL-60; summary of the method: as §2
Cannabinoid receptor 2 = Cannabinoid receptor 2 (Mus musculus, UniProt P47936); assay: Displacement of [3H]-CP-55,940 from CB2 receptor in CD1 mouse spleen homogenate after 1 hr by liquid scintillation counting analysis; format: tissue-based
Summary of the method: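 Male CD1 mice killed by cervical dislocation; spleen homogenised in 20 vol ice-cold TME buffer (50 mM Tris-HCl, 1 mM EDTA, 3.0 mM MgCl2, pH 7.4), spun 1086 × g then 45,000 × g. Membranes incubated with 0.5–1.0 nM [3H]CP-55,940, 1 h, 30 °C, with 5 mg/mL fatty-acid-free BSA; nonspecific binding defined with CP-55,940. Filtration stop. Triplicates, five independent assays. Sigmoid fit for IC50, then Cheng-Prusoff Ki.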

Cannabinoid receptor 1 = Cannabinoid receptor 1 (Mus musculus, UniProt P47746); assay: Displacement of [3H]-CP-55,940 from CB1 receptor in CD1 mouse cerebellum-less brain homogenate after 1 hr by liquid scintillation counting analysis; format: tissue-based
Summary of the method: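 Membranes from brain (minus cerebellum) of male CD1 mice, homogenised in ice-cold TME buffer (50 mM Tris-HCl, 1 mM EDTA, 3.0 mM MgCl2, pH 7.4), incubated with 0.5-1.0 nM [3H]-CP-55,940 for 1 h at 30 °C with fatty acid-free BSA. Non-specific binding defined with CP-55,940. Filtration, then scintillation counting. Triplicates in five independent assays; IC50 from sigmoid fit, converted to Ki by Cheng-Prusoff.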

[5] = molecular target: Cannabinoid receptor 2 (Homo sapiens) (UniProt P34972); assay: Intrinsic activity at CB2 receptor in human HL60 cells assessed as upregulation of phosphorylated ERK1/2 expression at 5 nM after 15 mins by Western blotting analysis relative to control; format: cell-based; details: HL-60; summary of the method: as §1
[6] = molecular target: Cannabinoid receptor 2 (Homo sapiens) (UniProt P34972); assay: Intrinsic activity at CB2 receptor in human HL60 cells assessed as upregulation of phosphorylated ERK1/2 expression at 5 nM after 15 mins by Western blotting analysis in presence of CB2 receptor antagonist AM630; format: cell-based; details: HL-60; summary of the method: as §2
[7] = molecular target: Cannabinoid receptor 2 (Homo sapiens) (UniProt P34972); assay: Intrinsic activity at CB2 receptor in human HL60 cells assessed as upregulation of phosphorylated ERK1/2 expression at 10 nM after 15 mins by Western blotting analysis relative to control; format: cell-based; details: HL-60; summary of the method: as §1
[8] = molecular target: Cannabinoid receptor 2 (Homo sapiens) (UniProt P34972); assay: Intrinsic activity at CB2 receptor in human HL60 cells assessed as upregulation of phosphorylated ERK1/2 expression at 10 nM after 15 mins by Western blotting analysis in presence of CB2 receptor antagonist AM630; format: cell-based; details: HL-60; summary of the method: as §2
Homo sapiens = organism: Homo sapiens; assay: Selectivity ratio of Ki for CB1 receptor (unknown origin) to Ki for CB2 receptor (unknown origin)

Sequence of Cannabinoid receptor 2 (P47936 whole entry): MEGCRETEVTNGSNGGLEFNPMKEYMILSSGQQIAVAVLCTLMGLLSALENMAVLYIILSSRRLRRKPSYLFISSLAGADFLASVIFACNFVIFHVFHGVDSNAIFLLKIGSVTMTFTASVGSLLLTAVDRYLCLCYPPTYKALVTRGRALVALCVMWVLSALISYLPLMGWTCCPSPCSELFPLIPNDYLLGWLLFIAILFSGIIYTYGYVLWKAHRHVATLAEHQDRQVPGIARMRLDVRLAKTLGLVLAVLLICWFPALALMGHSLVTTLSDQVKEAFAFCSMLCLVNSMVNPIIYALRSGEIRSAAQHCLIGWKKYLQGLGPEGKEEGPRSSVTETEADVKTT
Sequence of Cannabinoid receptor 1 (P47746 whole entry): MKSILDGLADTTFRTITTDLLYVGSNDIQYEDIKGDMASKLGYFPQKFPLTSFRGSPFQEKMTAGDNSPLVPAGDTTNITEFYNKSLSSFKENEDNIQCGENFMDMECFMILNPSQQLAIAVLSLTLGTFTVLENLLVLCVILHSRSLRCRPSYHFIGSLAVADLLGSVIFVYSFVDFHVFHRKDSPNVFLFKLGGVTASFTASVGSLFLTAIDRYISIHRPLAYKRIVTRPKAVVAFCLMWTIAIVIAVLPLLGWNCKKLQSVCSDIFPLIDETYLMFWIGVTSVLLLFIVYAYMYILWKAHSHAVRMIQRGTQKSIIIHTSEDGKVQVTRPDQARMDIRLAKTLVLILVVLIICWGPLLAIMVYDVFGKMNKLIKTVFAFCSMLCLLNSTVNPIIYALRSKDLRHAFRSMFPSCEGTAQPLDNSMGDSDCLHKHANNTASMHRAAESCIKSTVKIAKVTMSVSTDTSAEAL
Sequence of Cannabinoid receptor 2 (Homo sapiens) (P34972 whole entry): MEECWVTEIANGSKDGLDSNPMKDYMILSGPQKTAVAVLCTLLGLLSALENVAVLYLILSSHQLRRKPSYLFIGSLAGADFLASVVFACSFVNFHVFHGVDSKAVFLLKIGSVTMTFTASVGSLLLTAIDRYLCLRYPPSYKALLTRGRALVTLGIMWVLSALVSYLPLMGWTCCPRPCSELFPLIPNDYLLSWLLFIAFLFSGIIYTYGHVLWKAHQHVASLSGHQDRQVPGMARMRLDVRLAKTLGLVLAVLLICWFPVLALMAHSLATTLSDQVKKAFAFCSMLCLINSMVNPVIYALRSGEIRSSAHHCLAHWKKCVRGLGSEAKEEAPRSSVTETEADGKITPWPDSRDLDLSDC

SMILES	Ratio Ki (Mus musculus)	Intrinsic activity [1]	Ki (Cannabinoid receptor 2)	Ki (Cannabinoid receptor 1)	also measured
Cc1ccc2c(c1)oc1c(C(=O)NC34CC5CC(CC(C5)C3)C4)nn(-c3ccc(Cl)cc3Cl)c12	13	175%	–	–	Intrinsic activity [2]: inactive
Cc1ccc2c(c1)oc1c(C(=O)NC3CCCCC3)nn(-c3ccc(Cl)cc3Cl)c12	79.9	–	–	–	Intrinsic activity [3]: 196%; Intrinsic activity [4]: inactive
Cc1c(C(=O)c2cccc3ccccc23)c2cccc3c2n1[C@H](CN1CCOCC1)CO3	–	190%	–	–	–
Cc1ccc2c(c1)oc1c(C(=O)N[C@@H]3C[C@H](C)CC[C@H]3C(C)C)nn(-c3ccc(Cl)cc3Cl)c12	16.6	–	2.3 nM	38.2 nM	Intrinsic activity [5]: 193%; Intrinsic activity [6]: inactive
Cc1ccc2c(c1)oc1c(C(=O)N[C@@H]3CC4CC([C@H]3C)C4(C)C)nn(-c3ccc(Cl)cc3Cl)c12 (stereo not given in full)	648	–	3.7 nM	2400 nM	Intrinsic activity [5]: 205%; Intrinsic activity [6]: inactive
Cc1ccc2c(c1)oc1c(C(=O)NC3C4CC5CC(C4)CC3C5)nn(-c3ccc(Cl)cc3Cl)c12 (stereo not given)	30.7	–	–	–	Intrinsic activity [3]: 187%; Intrinsic activity [4]: inactive
Cc1ccc2c(c1)oc1c(C(=O)N[C@H]3C4(C)CCC(C4)C3(C)C)nn(-c3ccc(Cl)cc3Cl)c12 (stereo not given in full)	103	–	2.5 nM	257 nM	Intrinsic activity [7]: 200%; Intrinsic activity [8]: inactive
Cc1ccc2c(c1)oc1c(C(=O)NN3CCCCC3)nn(-c3ccc(Cl)cc3Cl)c12	139	–	–	–	Intrinsic activity [3]: 205%; Intrinsic activity [4]: inactive
Cc1ccc2c(c1)oc1c(C(=O)NN3CCCC3)nn(-c3ccc(Cl)cc3Cl)c12	92.3	185%	–	–	Intrinsic activity [2]: inactive
Cc1ccc2c(c1)oc1c(C(=O)NN3CCOCC3)nn(-c3ccc(Cl)cc3Cl)c12	108	178%	–	–	Intrinsic activity [2]: inactive
Cc1ccc2c(c1)Cc1c(C(=O)NN3CCCCC3)nn(-c3ccc(Cl)cc3Cl)c1-2	–	–	–	–	Ratio Ki (Homo sapiens): 9810
Cc1ccc2c(c1)oc1c(C(=O)N[C@H]3CC4CC[C@]3(C)C4(C)C)nn(-c3ccc(Cl)cc3Cl)c12	134	–	3.5 nM	469 nM	Intrinsic activity [7]: 189%; Intrinsic activity [8]: inactive
